Test results from ChEMBL document CHEMBL1828601, “Small molecule peptidomimetic inhibitors of importin α/β mediated nuclear transport” (Bioorg Med Chem, 2010).
Activity calls are given as the source filed them. The rule behind the calls is not given here.

Experiments:
[1] = test system: FGM; assay: Inhibition of importin alpha/beta-mediated nuclear transportation of Alexa555-BSA-NLS in human FGM cell nucleus at 500 uM after 30 mins by fluorescence microscopy; format: cell-based
[2] = test system: FGM; assay: Inhibition of importin alpha/beta-mediated nuclear transportation of Alexa555-GST-M9 in human FGM cell nucleus at 500 uM after 30 mins by fluorescence microscopy; format: cell-based
Summary of the method: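 Transportin-dependent import measured the same way in permeabilized FGM cells, with 0.5 μM Alexa555-GST-M9 cargo in place of BSA-NLS. Conditions: 3 mg/ml HeLa cytosol, ATP-regenerating system, 0.2 mM GTP, 1% DMSO, 30 min at 30°C. Positive control was 1 mg/ml WGA. Nuclear cargo fluorescence quantified per nucleus by automated imaging.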

[3] = Inhibition of importin alpha/beta-mediated nuclear transportation of Alexa555-BSA-NLS in human FGM cell nucleus after 30 mins by fluorescence microscopy; format: cell-based
[4] = Inhibition of importin-beta binding to immobilized GST-IBB domain of importin alpha at 50 uM by surface plasmon resonance assay
[5] = Inhibition of importin-beta binding to immobilized GST-FG domain of Nup153 at 50 uM by surface plasmon resonance assay
[6] = Inhibition of importin-beta binding to immobilized GST-RanQLGTP at 50 uM by surface plasmon resonance assay
[7] = test system: FGM; assay: Selectivity ratio of IC50 for importin alpha/beta-mediated nuclear transportation of Alexa555-BSA-NLS to IC50 for importin alpha/beta-mediated nuclear transportation of Alexa555-GST-M9 in human FGM cell nucleus; format: cell-based

| Structure (SMILES) | inhibition [1] | inhibition [2] | further results |
| --- | --- | --- | --- |
| N[C@@H](CO)C(=O)Nc1ccc(C(=O)N[C@@H](CCc2ccccc2)C(=O)O)cc1OCc1ccc(Cl)cc1 | Active | Active |  |
| NCCCCNC(=O)[C@@H]1CN(C(=O)[C@@H](N)Cc2cnc[nH]2)C[C@H]1C(=O)NCCc1ccc2ccccc2c1 | inactive | inactive |  |
| NCCCC[C@H](N)C(=O)N1C[C@@H](C(=O)NCCc2c[nH]cn2)[C@H](C(=O)NCCc2c[nH]c3ccccc23)C1 | inactive | inactive |  |
| CC[C@H](C)[C@H](N)C(=O)N1C[C@@H](C(=O)NCCCCN)[C@H](C(=O)NCCc2ccc3ccccc3c2)C1 | inactive | inactive |  |
| NCCCCNC(=O)[C@@H]1CN(C(=O)[C@@H](N)Cc2c[nH]c3ccccc23)C[C@H]1C(=O)NCCc1ccc2ccccc2c1 | Active | Active |  |
| NCCCCNC(=O)[C@@H]1CN(C(=O)[C@@H](N)Cc2ccc(O)cc2)C[C@H]1C(=O)NCCc1ccc2ccccc2c1 | inactive | inactive |  |
| CSCC[C@H](N)C(=O)N1C[C@@H](C(=O)NCCc2c[nH]cn2)[C@H](C(=O)NCCc2c[nH]c3ccccc23)C1 | inactive | inactive |  |
| N[C@@H](CCc1ccccc1)C(=O)Nc1ccc(C(=O)N[C@@H](CCc2ccccc2)C(=O)O)cc1OCc1ccc(Cl)cc1 | Active | Active |  |
| N[C@@H](Cc1ccccc1)C(=O)Nc1ccc(C(=O)N[C@@H](CCc2ccccc2)C(=O)O)cc1OCc1ccc(Cl)cc1 | Active | Active |  |
| C[C@H](N)C(=O)N1C[C@@H](C(=O)NCCc2c[nH]cn2)[C@H](C(=O)NCCc2c[nH]c3ccccc23)C1 | inactive | inactive |  |
| C[C@H](N)C(=O)Nc1ccc(C(=O)N[C@@H](CCc2ccccc2)C(=O)O)cc1OCc1ccc(Cl)cc1 | Active | Active |  |
| C[C@@H](O)[C@H](N)C(=O)N1C[C@@H](C(=O)NCCc2c[nH]cn2)[C@H](C(=O)NCCc2c[nH]c3ccccc23)C1 | inactive | inactive |  |
| N[C@@H](Cc1ccc(O)cc1)C(=O)Nc1ccc(C(=O)N[C@@H](CCc2ccccc2)C(=O)O)cc1OCc1ccc(Cl)cc1 | Active | Active |  |
| CC[C@H](C)[C@H](N)C(=O)Nc1ccc(C(=O)N[C@@H](CCc2ccccc2)C(=O)O)cc1OCc1ccccc1 | Active |  | IC50 [3]: 106000 nM; Kd [4]: 42 nM; Kd [5]: 16 nM; Kd [6]: 61 nM; Ratio IC50 [7]: > 15 |
| N[C@@H](Cc1ccc2ccccc2c1)C(=O)N1C[C@@H](C(=O)NCCc2c[nH]cn2)[C@H](C(=O)NCCc2c[nH]c3ccccc23)C1 | Active | Active |  |
| CC(C)C[C@H](N)C(=O)N1C[C@@H](C(=O)NCCc2c[nH]cn2)[C@H](C(=O)NCCc2c[nH]c3ccccc23)C1 | inactive | inactive |  |
| N[C@@H](CC(=O)O)C(=O)N1C[C@@H](C(=O)NCCc2c[nH]cn2)[C@H](C(=O)NCCc2c[nH]c3ccccc23)C1 | inactive | inactive |  |
| N[C@@H](Cc1c[nH]c2ccccc12)C(=O)Nc1ccc(C(=O)N[C@@H](CCc2ccccc2)C(=O)O)cc1OCc1ccc(Cl)cc1 | Active | Active |  |

| Structure (SMILES) | inhibition [1] | inhibition [2] | further results |
| --- | --- | --- | --- |
| CC[C@H](C)[C@H](NC(=O)c1ccc(NC(=O)[C@@H](N)CCc2ccccc2)c(OCc2c[nH]cn2)c1)C(=O)O | Active | Active |  |
| NCC(=O)Nc1ccc(C(=O)N[C@@H](CCc2ccccc2)C(=O)O)cc1OCc1ccc(Cl)cc1 | inactive | inactive |  |
| N[C@@H](Cc1ccc(Cl)cc1)C(=O)N1C[C@@H](C(=O)NCCc2c[nH]cn2)[C@H](C(=O)NCCc2c[nH]c3ccccc23)C1 | Active | Active |  |
| CC[C@H](C)[C@H](N)C(=O)N1C[C@@H](C(=O)NCCc2c[nH]cn2)[C@H](C(=O)NCCc2c[nH]c3ccccc23)C1 | Active | Active |  |
| CSCC[C@H](N)C(=O)Nc1ccc(C(=O)N[C@@H](CCc2ccccc2)C(=O)O)cc1OCc1ccc(Cl)cc1 | Active | Active |  |
| NC(=O)C[C@H](N)C(=O)N1C[C@@H](C(=O)NCCc2c[nH]cn2)[C@H](C(=O)NCCc2c[nH]c3ccccc23)C1 | inactive | inactive |  |
| NCCCCNC(=O)[C@@H]1CN(C(=O)[C@@H](N)CC(N)=O)C[C@H]1C(=O)NCCc1ccc2ccccc2c1 | inactive | inactive |  |
| NC(=O)C[C@H](N)C(=O)Nc1ccc(C(=O)N[C@@H](CCc2ccccc2)C(=O)O)cc1OCc1ccc(Cl)cc1 | Active | Active |  |
| CC(C)[C@H](N)C(=O)N1C[C@@H](C(=O)NCCc2c[nH]cn2)[C@H](C(=O)NCCc2c[nH]c3ccccc23)C1 | inactive | inactive |  |
| CC(C)C[C@H](N)C(=O)N1C[C@@H](C(=O)NCCCCN)[C@H](C(=O)NCCc2ccc3ccccc3c2)C1 | inactive | inactive |  |
| CC[C@H](C)[C@H](NC(=O)c1ccc(NC(=O)[C@@H](N)CCSC)c(OCc2c[nH]cn2)c1)C(=O)O | inactive | inactive |  |
| CC[C@H](C)[C@H](NC(=O)c1ccc(NC(=O)[C@@H](N)Cc2ccc(OC)cc2)c(OCc2c[nH]cn2)c1)C(=O)O | inactive | inactive |  |
| CC[C@H](C)[C@H](NC(=O)c1ccc(NC(=O)CN)c(OCc2c[nH]cn2)c1)C(=O)O | inactive | inactive |  |
| NCCCCNC(=O)[C@@H]1CN(C(=O)[C@@H](N)Cc2ccccc2)C[C@H]1C(=O)NCCc1ccc2ccccc2c1 | inactive | inactive |  |
| CC[C@H](C)[C@H](NC(=O)c1ccc(NC(=O)[C@@H](N)CC(C)C)c(OCc2c[nH]cn2)c1)C(=O)O | inactive | inactive |  |
| CC[C@H](C)[C@H](NC(=O)c1ccc(NC(=O)[C@@H](N)Cc2ccc(Cl)cc2)c(OCc2c[nH]cn2)c1)C(=O)O | inactive | inactive |  |
| NCCCCNC(=O)[C@@H]1CN(C(=O)[C@@H](N)CO)C[C@H]1C(=O)NCCc1ccc2ccccc2c1 | inactive | inactive |  |
| CC[C@@H](C)[C@H](NC(=O)c1ccc(NC(=O)[C@@H](N)[C@@H](C)O)c(OCc2c[nH]cn2)c1)C(=O)O | inactive | inactive |  |
